The results in this text go back to ChEMBL document CHEMBL4602716, “Development of Selective Histone Deacetylase 6 (HDAC6) Degraders Recruiting Von Hippel-Lindau (VHL) E3 Ubiquitin Ligase” (ACS Med Chem Lett, 2020).

Active and inactive are the calls of the source. The calls are words filed in the database; no cut-off is given here.

Common to all, as to type: cell-based
Assay [1] concerns the target T1, von Hippel-Lindau disease tumor suppressor/Protein deacetylase HDAC6 (Homo sapiens, UniProt Q9UBN7+P40337). Kind of assay: Protac activity at VHL/HDAC6 in human MM1S cells assessed as HDAC6 degradation at 100 nM measured after 6 hrs by ELISA. In outline:
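Linker-length screen. MM1S cells were treated with degraders at 100 nM for 6 h, and HDAC6 protein level was quantified by in-cell ELISA.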
Target sequence in this assay (P40337 whole entry, looked up): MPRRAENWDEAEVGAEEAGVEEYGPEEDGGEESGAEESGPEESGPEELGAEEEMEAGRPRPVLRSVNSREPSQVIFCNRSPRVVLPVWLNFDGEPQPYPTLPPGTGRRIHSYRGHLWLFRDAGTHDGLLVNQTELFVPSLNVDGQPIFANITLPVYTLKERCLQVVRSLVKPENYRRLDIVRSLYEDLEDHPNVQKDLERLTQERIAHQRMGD
Target sequence in this assay (Q9UBN7 whole entry, looked up): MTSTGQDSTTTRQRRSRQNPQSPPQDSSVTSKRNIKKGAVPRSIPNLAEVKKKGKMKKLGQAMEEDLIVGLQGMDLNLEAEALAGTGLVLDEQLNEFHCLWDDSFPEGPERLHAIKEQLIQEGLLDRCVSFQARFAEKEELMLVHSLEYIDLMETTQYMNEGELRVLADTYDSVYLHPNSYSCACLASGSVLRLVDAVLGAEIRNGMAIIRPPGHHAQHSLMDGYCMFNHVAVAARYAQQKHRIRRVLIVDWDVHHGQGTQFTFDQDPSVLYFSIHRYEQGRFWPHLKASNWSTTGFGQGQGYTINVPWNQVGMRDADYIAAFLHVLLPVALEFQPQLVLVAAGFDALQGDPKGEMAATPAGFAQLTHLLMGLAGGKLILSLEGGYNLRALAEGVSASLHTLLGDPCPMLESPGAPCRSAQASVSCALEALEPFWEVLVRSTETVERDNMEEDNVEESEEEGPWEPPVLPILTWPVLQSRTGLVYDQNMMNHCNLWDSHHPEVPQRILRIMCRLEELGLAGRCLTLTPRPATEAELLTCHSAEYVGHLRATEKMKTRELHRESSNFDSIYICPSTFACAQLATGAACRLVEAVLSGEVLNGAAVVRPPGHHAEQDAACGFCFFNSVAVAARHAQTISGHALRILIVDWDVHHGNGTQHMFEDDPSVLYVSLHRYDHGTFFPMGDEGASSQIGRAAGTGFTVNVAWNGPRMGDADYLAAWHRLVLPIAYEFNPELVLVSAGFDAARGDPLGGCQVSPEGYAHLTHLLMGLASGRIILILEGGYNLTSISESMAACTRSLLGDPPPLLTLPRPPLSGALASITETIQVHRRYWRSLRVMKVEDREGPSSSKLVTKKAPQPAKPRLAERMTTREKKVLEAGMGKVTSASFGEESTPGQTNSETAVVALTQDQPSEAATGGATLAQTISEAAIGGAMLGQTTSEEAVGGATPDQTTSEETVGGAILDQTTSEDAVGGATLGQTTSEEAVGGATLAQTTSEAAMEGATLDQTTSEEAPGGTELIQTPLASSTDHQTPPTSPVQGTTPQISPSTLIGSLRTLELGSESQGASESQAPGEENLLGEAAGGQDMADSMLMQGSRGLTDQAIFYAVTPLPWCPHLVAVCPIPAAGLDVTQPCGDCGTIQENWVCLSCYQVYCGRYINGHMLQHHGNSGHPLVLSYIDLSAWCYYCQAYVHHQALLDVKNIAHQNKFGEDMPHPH

Assay [2] addresses T1, von Hippel-Lindau disease tumor suppressor/Protein deacetylase HDAC6. Kind of assay: Protac activity at VHL/HDAC6 in human MM1S cells assessed as increase in tubulin acetylation at 100 nM measured after 6 hrs by Western blot analysis. In outline: (§1)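 MM1S cells were treated with degraders at 100 nM for 6 h. Lysates were analysed by Western blot for HDAC6 and acetylated tubulin.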
Target sequence in this assay (P40337 whole entry, looked up): as the sequence (P40337 whole entry, looked up) above
Target sequence in this assay (Q9UBN7 whole entry, looked up): as the sequence (Q9UBN7 whole entry, looked up) above

The target is the same in assay [3]. Kind of assay: Protac activity at VHL/HDAC6 in human MM1S cells assessed as HDAC6 degradation at 100 nM measured after 6 hrs by Western blot analysis. In outline: as §1
Target sequence in this assay (P40337 whole entry, looked up): as the sequence (P40337 whole entry, looked up) above
Target sequence in this assay (Q9UBN7 whole entry, looked up): as the sequence (Q9UBN7 whole entry, looked up) above
For assay [4] the target is unchanged. Briefly: Protac activity at VHL/HDAC6 in human MM1S cells measured after 6 hrs by ELISA. In outline:
(§2)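 MM1S multiple myeloma cells exposed to degraders for 6 h. HDAC6 protein level was read by in-cell ELISA; dose-response ran from 1 nM to 3 μM. DC50 and Dmax were derived from the dose-response curve.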
Target sequence in this assay (Q9UBN7 whole entry): as the sequence (Q9UBN7 whole entry, looked up) above
Target sequence in this assay (P40337 whole entry): as the sequence (P40337 whole entry, looked up) above

For assay [5] the target is unchanged. Briefly: Protac activity at VHL/HDAC6 in human MM1S cells measured after 6 hrs by ELISA relative to control. In outline: as §2
Target sequence in this assay (P40337 whole entry, looked up): as above
Target sequence in this assay (Q9UBN7 whole entry, looked up): as the sequence (Q9UBN7 whole entry, looked up) above
The target in assay [6] is T2, Protein cereblon/Protein deacetylase HDAC6 (Mus musculus, UniProt Q9Z2V5+Q8C7D2).
T2 sequence (Q9Z2V5 whole entry): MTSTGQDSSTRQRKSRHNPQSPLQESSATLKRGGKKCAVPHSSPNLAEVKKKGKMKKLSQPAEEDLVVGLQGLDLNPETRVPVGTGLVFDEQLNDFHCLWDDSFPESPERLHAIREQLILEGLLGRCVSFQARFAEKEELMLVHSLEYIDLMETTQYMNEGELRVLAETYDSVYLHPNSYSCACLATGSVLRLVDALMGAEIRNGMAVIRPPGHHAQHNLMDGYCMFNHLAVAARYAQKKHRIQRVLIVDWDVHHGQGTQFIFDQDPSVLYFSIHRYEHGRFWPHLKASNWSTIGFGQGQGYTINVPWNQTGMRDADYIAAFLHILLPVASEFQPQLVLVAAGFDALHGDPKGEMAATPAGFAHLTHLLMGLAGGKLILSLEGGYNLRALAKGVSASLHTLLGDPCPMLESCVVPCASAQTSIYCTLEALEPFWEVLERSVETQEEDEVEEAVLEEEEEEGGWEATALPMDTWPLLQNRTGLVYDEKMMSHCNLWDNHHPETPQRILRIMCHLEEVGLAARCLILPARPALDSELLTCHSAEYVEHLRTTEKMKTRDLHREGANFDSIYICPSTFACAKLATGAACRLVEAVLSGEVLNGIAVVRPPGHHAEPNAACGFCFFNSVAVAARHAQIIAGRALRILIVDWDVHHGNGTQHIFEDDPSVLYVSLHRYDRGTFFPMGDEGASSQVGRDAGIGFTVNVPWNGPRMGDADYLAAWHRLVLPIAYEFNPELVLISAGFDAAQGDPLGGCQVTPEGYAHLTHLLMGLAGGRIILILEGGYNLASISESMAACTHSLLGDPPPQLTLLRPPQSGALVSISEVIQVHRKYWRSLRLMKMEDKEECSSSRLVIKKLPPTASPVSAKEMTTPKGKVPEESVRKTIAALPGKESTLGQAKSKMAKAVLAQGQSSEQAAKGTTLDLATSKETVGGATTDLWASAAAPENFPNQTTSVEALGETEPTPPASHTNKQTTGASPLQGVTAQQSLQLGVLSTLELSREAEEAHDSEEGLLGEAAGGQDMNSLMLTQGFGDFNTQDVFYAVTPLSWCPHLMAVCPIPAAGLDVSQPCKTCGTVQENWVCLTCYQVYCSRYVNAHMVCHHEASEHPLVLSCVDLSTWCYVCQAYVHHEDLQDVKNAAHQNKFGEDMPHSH
T2 sequence (Q8C7D2 whole entry): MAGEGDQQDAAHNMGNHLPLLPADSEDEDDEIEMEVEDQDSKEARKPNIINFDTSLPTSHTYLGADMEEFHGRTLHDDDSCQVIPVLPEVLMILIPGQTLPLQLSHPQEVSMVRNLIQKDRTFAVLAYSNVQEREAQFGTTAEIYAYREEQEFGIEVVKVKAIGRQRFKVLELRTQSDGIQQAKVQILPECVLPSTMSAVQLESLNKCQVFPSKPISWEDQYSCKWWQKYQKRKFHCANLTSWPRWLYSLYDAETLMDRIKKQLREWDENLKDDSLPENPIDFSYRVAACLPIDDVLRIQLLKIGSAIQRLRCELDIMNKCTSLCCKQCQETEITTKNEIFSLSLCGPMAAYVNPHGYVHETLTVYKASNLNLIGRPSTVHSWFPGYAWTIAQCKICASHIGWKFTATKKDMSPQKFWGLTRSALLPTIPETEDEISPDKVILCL
Kind of assay: Protac activity at CRBN/HDAC6 in mouse 4935 cells assessed as HDAC6 degradation after 6 hrs by ELISA. In outline:
(§3)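 Mouse 4935 cells were treated with degrader for 6 h, and HDAC6 level was measured by in-cell ELISA.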

The target of assay [7] is T3, Protein cereblon/Protein deacetylase HDAC6 (Homo sapiens, UniProt Q9UBN7+Q96SW2). Briefly: Protac activity at CRBN/HDAC6 in human MM1S cells assessed as increase in tubulin acetylation at 300 nM to 1 microM after 6 hrs by Western blot analysis.
Target sequence in this assay (Q96SW2 whole entry, looked up): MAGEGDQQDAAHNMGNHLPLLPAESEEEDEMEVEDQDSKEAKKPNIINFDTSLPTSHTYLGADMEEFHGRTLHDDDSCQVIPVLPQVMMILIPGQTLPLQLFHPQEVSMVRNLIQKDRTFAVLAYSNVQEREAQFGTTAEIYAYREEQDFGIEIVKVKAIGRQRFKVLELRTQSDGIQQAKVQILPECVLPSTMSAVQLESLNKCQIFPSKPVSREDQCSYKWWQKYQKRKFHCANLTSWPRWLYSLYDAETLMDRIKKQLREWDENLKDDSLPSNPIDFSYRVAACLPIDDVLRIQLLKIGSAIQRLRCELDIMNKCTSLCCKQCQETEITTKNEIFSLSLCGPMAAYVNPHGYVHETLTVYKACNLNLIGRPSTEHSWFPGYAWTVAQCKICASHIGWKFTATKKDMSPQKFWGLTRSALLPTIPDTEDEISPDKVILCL
Target sequence in this assay (Q9UBN7 whole entry, looked up): as the sequence (Q9UBN7 whole entry, looked up) above
Assay [8] addresses T3, Protein cereblon/Protein deacetylase HDAC6. Kind of assay: Protac activity at CRBN/HDAC6 in human MM1S cells measured after 6 hrs by ELISA relative to control. In outline: as §2
Target sequence in this assay (Q96SW2 whole entry, looked up): as the sequence (Q96SW2 whole entry, looked up) above
Target sequence in this assay (Q9UBN7 whole entry, looked up): as the sequence (Q9UBN7 whole entry, looked up) above
Assay [9] shares this target. Briefly: Protac activity at CRBN/HDAC6 in human MM1S cells assessed as reduction in protein level at 100 nM after 30 mins by Western blot analysis.
Target sequence in this assay (Q96SW2 whole entry, looked up): as the sequence (Q96SW2 whole entry, looked up) above
Target sequence in this assay (Q9UBN7 whole entry, looked up): as the sequence (Q9UBN7 whole entry, looked up) above
Assay [10] deals with Protein cereblon/Protein deacetylase HDAC6 (Mus musculus) (UniProt Q9Z2V5+Q8C7D2). Briefly: Protac activity at CRBN/HDAC6 in mouse 4935 cells assessed as HDAC6 degradation after 6 hrs by relative to control. The method, boiled down: as §3
Assay [11] addresses T3, Protein cereblon/Protein deacetylase HDAC6. Kind of assay: Protac activity at CRBN/HDAC6 in human MM1S cells measured after 6 hrs by ELISA. The method, boiled down: as §2
Target sequence in this assay (Q9UBN7 whole entry): as the sequence (Q9UBN7 whole entry, looked up) above
Target sequence in this assay (Q96SW2 whole entry): as the sequence (Q96SW2 whole entry, looked up) above
The target of assay [12] is T2, Protein cereblon/Protein deacetylase HDAC6. Kind of assay: Protac activity at CRBN/HDAC6 in mouse 4935 cells assessed as HDAC6 degradation after 6 hrs by Western blot analysis. The method, boiled down: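 Mouse 4935 cells were treated with degraders for 6 h, then analysed by Western blot for HDAC6 and acetylated tubulin.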
In assay [13] the target is T3, Protein cereblon/Protein deacetylase HDAC6. Briefly: Protac activity at CRBN/HDAC6 in human MM1S cells assessed as reduction in protein level at 100 nM after 4 hrs by Western blot analysis.
Target sequence in this assay (Q96SW2 whole entry, looked up): as above
Target sequence in this assay (Q9UBN7 whole entry, looked up): as the sequence (Q9UBN7 whole entry, looked up) above

`CCCCN(Cc1ccc(C(=O)NO)cc1)C(=O)Nc1ccc(OCCCCCCCn2cc(CCCCC(=O)N[C@H](C(=O)N3C[C@H](O)C[C@H]3C(=O)NCc3ccc(-c4scnc4C)cc3)C(C)(C)C)nn2)cc1`: the outcome in assay [1] was Active.

As to `CCCCN(Cc1ccc(C(=O)NO)cc1)C(=O)Nc1ccc(OCCCCCCn2cc(CCCCC(=O)N[C@H](C(=O)N3C[C@H](O)C[C@H]3C(=O)NCc3ccc(-c4scnc4C)cc3)C(C)(C)C)nn2)cc1`, the result in [1] was Active.

`CCCCN(Cc1ccc(C(=O)NO)cc1)C(=O)Nc1ccc(OCCn2cc(CCCCC(=O)N[C@H](C(=O)N3C[C@H](O)C[C@H]3C(=O)NCc3ccc(-c4scnc4C)cc3)C(C)(C)C)nn2)cc1`: the outcome in [1] was Active.

Consider `CCCCN(Cc1ccc(C(=O)NO)cc1)C(=O)Nc1ccc(OCCCCCn2cc(CCCCC(=O)N[C@H](C(=O)N3C[C@H](O)C[C@H]3C(=O)NCc3ccc(-c4scnc4C)cc3)C(C)(C)C)nn2)cc1`, for which the outcome in [1] was Active.

For the compound `CCCCN(Cc1ccc(C(=O)NO)cc1)C(=O)Nc1ccc(OCCCCCCCCCCn2cc(CCCCC(=O)N[C@H](C(=O)N3C[C@H](O)C[C@H]3C(=O)NCc3ccc(-c4scnc4C)cc3)C(C)(C)C)nn2)cc1`, the outcome in assay [2], in assay [1] and in assay [3] was Active.

For `CCCCN(Cc1ccc(C(=O)NO)cc1)C(=O)Nc1ccc(OCCCCCCCCCn2cc(CCCCC(=O)N[C@H](C(=O)N3C[C@H](O)C[C@H]3C(=O)NCc3ccc(-c4scnc4C)cc3)C(C)(C)C)nn2)cc1`, the result in [2], in [1] and in assay [3] was Active.

With `CCCCN(Cc1ccc(C(=O)NO)cc1)C(=O)Nc1ccc(OCCCCn2cc(CCCCC(=O)N[C@H](C(=O)N3C[C@H](O)C[C@H]3C(=O)NCc3ccc(-c4scnc4C)cc3)C(C)(C)C)nn2)cc1`, the outcome in assay [1] was Active.

For `CCCCN(Cc1ccc(C(=O)NO)cc1)C(=O)Nc1ccc(OCCCn2cc(CCCCC(=O)N[C@H](C(=O)N3C[C@H](O)C[C@H]3C(=O)NCc3ccc(-c4scnc4C)cc3)C(C)(C)C)nn2)cc1`, the result in assay [1] was Active.

Regarding `CCCCN(Cc1ccc(C(=O)NO)cc1)C(=O)Nc1ccc(OCCCCCCCCn2cc(CCCCC(=O)N[C@H](C(=O)N3C[C@H](O)C[C@H]3C(=O)NCc3ccc(-c4scnc4C)cc3)C(C)(C)C)nn2)cc1`, the result in assay [1] and in assay [3] was Active.

Regarding `CCCCN(Cc1ccc(C(=O)NO)cc1)C(=O)Nc1ccc(OCCCCCCCCCCCCn2cc(CCCCC(=O)N[C@H](C(=O)N3C[C@H](O)C[C@H]3C(=O)NCc3ccc(-c4scnc4C)cc3)C(C)(C)C)nn2)cc1`, the DC50 in assay [4] worked out at 11 nM. For the same compound, the Emax in assay [5] was 89%. The outcome in assay [1] and in assay [3] was Active.

Consider `CCCCN(Cc1ccc(C(=O)NO)cc1)C(=O)Nc1ccc(OCCCCCn2cc(CNc3cccc4c3C(=O)N(C3CCC(=O)NC3=O)C4=O)nn2)cc1` (stereo unspecified), for which the figures for the DC50 in assay [6], in assay [11] and in assay [12] were 18 nM, 2.2 nM and 360 nM, respectively. In addition, the result in [7], in [9] and in assay [13] was Active. In addition, the maximal effect (Emax) in assay [8] was 86%; in assay [10], 45%.
